This note sets out measurements from PMC12040637 (Iranian Biomedical Journal, 2024).

Structures are written as SMILES. In brackets after ≈: the same amount, converted by molar mass. Several values for one entry are separate records, joined by “and”; a condition that tells them apart may be missing. Identical values can stand only once.

The IC50 is the concentration that inhibits the measured activity by half.

In series [1] the test system is Hep G2 cells. The series can be described thus: MTT cytotoxic assay. The class given is cell-based. The conditions noted are these: for IC50: Homo sapiens, HepG2, 24 h, read-out: Hep G2 cells IC50. Put shortly: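 Hep G2 cells (Pasteur Institute of Iran) seeded at 10,000 cells/well and grown 24 h at 37 °C, 5% CO2. Extract and fractions were tested at 12.5–200 μg/mL for 24 h. MTT was then added for 4 h at 37 °C, and formazan was dissolved in DMSO and read at 570 nm. IC50 came from plots of growth inhibition against concentration; mean ± SD of triplicates.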
A general note: Formazan colour is commonly taken as a measure of viable cells.

A short description of series [2]: ABTS radical cation scavenging assay. The class given is biochemical. The conditions noted are these: absorbance 734 nm after 15 minutes; mean ± SD of triplicate. Put shortly:
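ABTS radical cation made by mixing aqueous ABTS diammonium salt with ammonium persulfate, then kept dark at room temperature for 16 h. It was diluted with ethanol to A734 0.70 ± 0.05. 200 µL radical solution was added to 20 µL of samples at a range of concentrations, and A734 was read after 15 min. IC50 reported as mean ± SD of three replicates.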

The test system of series [3] is protease. In words: Determination of protease inhibition. The conditions noted are these: casein 1%, 25 °C, 10 minutes. The class given is biochemical. Put shortly: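 Samples prepared at 1–300 µg/mL; 50 µL was combined with 200 µL of 50 mM phosphate buffer, then protease and 1% casein substrate were added. The mixture was incubated at 25 °C for 10 min and stopped with 10% trichloroacetic acid. After 21 min it was centrifuged at 895 ×g for 5 min, and supernatant absorbance was read at 280 nm. IC50 as mean ± SD of three replicates.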

A short description of series [4]: NO radical scavenging. The class given is biochemical. The conditions noted are these: for NO scavenging ability percentage: 200 μg/mL, mean ± SD of triplicate. Put shortly:
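Sodium nitroprusside (50 µL, 10 mmol) and 50 µL MeOH were added to 50 µL sample and incubated at 25 °C for 150 min. Then 100 µL Griess reagent was added for 5 min at room temperature, and absorbance was read at 542 nm. Blanks held sample, nitroprusside and MeOH without Griess reagent. Inhibition ratio was calculated from sample, blank and control absorbances; triplicate.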

Series [5] can be described thus: FRAP assay. Format: biochemical. The settings on record: absorbance 593 nm; mean ± SD of triplicate. Put shortly:
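FRAP reagent: 300 mM acetate buffer pH 3.6, 10 mM TPTZ in 40 mM HCl and 20 mM FeCl3·6H2O at 10:1:1, held dark at 37 °C for 10 min. 20 µL sample (6.25–3200 μg/mL solutions) was added to 180 µL pre-warmed reagent; controls held MeOH. Absorbance was read at 593 nm, and the FRAP value was calculated against the control; triplicate analysis.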

Series [6] in a line: DPPH radical scavenging activity assay. The class given is biochemical. The settings on record: 30 min at 37 °C, absorbance 517 nm; mean ± SD of triplicate. Put shortly:
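20 µL of sample (6.25–3200 μg/mL solutions) mixed with 200 µL methanolic DPPH and kept dark at 37 °C for 30 min; absorbance read at 517 nm. Blanks held sample plus MeOH; controls held MeOH plus DPPH. Percent inhibition was calculated from control and blank absorbances. Quercetin was the standard; triplicate runs.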

Series [7] relates to Hep G2 cells. The series can be described thus: CAA assay. The class given is cell-based. The settings on record: Homo sapiens, HepG2, read-out: CAA IC50. Put shortly: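 Hep G2 cells seeded at 6 × 10^4 cells/well overnight, then washed three times with PBS. Cells were incubated at 37 °C in treatment medium containing extract at various concentrations plus 25 µM DCFH-DA, then washed with PBS. AAPH was added, and fluorescence (ex 485/em 538 nm) was read every 5 min for 1 h at 37 °C. IC50 is the concentration scavenging 50% of AAPH radicals; quercetin was the standard; triplicates.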

Series [8] is described as follows: ORAC assay. The class given is biochemical. The conditions noted are these: Trolox equivalents. Put shortly:
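Blank, Trolox standard or sample (20 µL) in 75 mM potassium phosphate buffer was plated in triplicate with 200 µL of 0.96 µM fluorescein and held at 37 °C for 20 min. AAPH was then added, and fluorescence decay (ex 485/em 538 nm) was recorded every 4.5 min for 2.5 h. Values were expressed as Trolox equivalents.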

Regarding `N.N.[Cl][Pt][Cl]` [Cisplatin, reference compound], in series [1] (MTT, 24 h treatment, mean ± SD), the “Hep G2 cells IC50” value was 12.65 ± 0.78 µg/mL.
In the case of `CC1(C)CC[C@]2(C(=O)O)CC[C@]3(C)C(=CC[C@@H]4[C@@]5(C)CC[C@H](O)C(C)(C)[C@@H]5CC[C@]43C)[C@@H]2C1` [Oleanolic acid], the “ABTS IC50” value in series [2] was more than 2000 µg/mL. Moreover, the “Protease inhibition IC50” value in series [3] came out at 28.0 ± 0.2 µg/mL. Moreover, the entries for the “NO scavenging ability percentage” value in series [4] and in series [4] (listed as oleanolic acid) were 48.82 ± 0.91% and 48.82%, respectively. In addition, the “FRAP IC50” value in series [5] was determined as 198.86 ± 1.49 µg/mL. In addition, in series [6], the “DPPH IC50” value is more than 2000 µg/mL. In addition, the IC50 in series [1] is 123 ± 8.84 µg/mL (≈ 270 µM); in series [7] it was more than 200 µg/mL. Moreover, in series [1] (MTT), the “cytotoxic effect on the Hep G2 cell line (in words)” value is “low antiproliferative effect”. In addition, the “ORAC TE” value in series [8] is on record as 0.46 TE.
`O=c1c(O)c(-c2ccc(O)c(O)c2)oc2cc(O)cc(O)c12` [Quercetin, quercetin, reference compound]: in series [2], the “ABTS IC50” value was determined as 26.35 ± 0.03 µg/mL. The “NO scavenging ability percentage” value in series [4] was determined as 89.96 ± 0.01%. Moreover, the “FRAP IC50” value in series [5] was determined as 18.53 ± 0.12 µg/mL. The “DPPH IC50” value in series [6] turned out to be 26.51 ± 0.06 µg/mL. For the same compound, the IC50 in series [7] is 38.9 ± 0.87 µg/mL (≈ 129 µM). In series [8], the “ORAC TE” value stood at 1.06 TE.
As for `O=C(/C=C/c1ccc(O)c(O)c1)O[C@H](Cc1ccc(O)c(O)c1)C(=O)O` [Rosmarinic acid], the “ABTS IC50” value in series [2] turned out to be 39.52 ± 0.72 µg/mL. For the same compound, the “Protease inhibition IC50” value in series [3] amounted to 17.0 ± 0.3 µg/mL. In series [4], this compound returned an NO scavenging of 71.44 ± 1.04 µg/mL. In series [4], the “NO scavenging ability percentage” value is 71.44 ± 0.37% and 71.44 ± 1.04%. Besides, the “FRAP IC50” value in series [5] amounted to 31.87 ± 0.67 µg/mL. Further, the “DPPH IC50” value in series [6] amounted to 28.39 ± 0.75 µg/mL. For the same compound, the IC50 in series [1] was found to be 47.8 ± 5.87 µg/mL (≈ 133 µM); in series [7] it was 171 µg/mL (≈ 475 µM). Also, the “ORAC TE” value is listed as 0.60 TE in series [8] and 0.6 TE in series [8] (listed as rosmarinic acid).
Take `C[C@@H]1O[C@@H](OC[C@H]2O[C@@H](Oc3c(-c4ccc(O)c(O)c4)oc4cc(O)cc(O)c4c3=O)[C@H](O)[C@@H](O)[C@@H]2O)[C@H](O)[C@H](O)[C@H]1O` [Rutin, Quercetin-3-O-rutoside]: the “ABTS IC50” value in series [2] amounted to 87.31 ± 0.68 µg/mL. Moreover, in series [3], the “Protease inhibition IC50” value amounted to 22.4 ± 0.1 µg/mL. Moreover, the “NO scavenging ability percentage” value in series [4] is reported as 81.30 ± 0.37%. Also, the “FRAP IC50” value in series [5] is 42.62 ± 0.86 µg/mL. Further, the “DPPH IC50” value in series [6] turned out to be 33.48 ± 0.52 µg/mL. For the same compound, the IC50 in series [1] was 63.9 ± 0.96 µg/mL (≈ 105 µM); in series [7], more than 200 µg/mL. For the same compound, the “ORAC TE” value in series [8] is recorded as 0.83 TE.
Take `C[C@H]1[C@H](C)CC[C@]2(C(=O)O)CC[C@]3(C)C(=CC[C@@H]4[C@@]5(C)CC[C@H](O)C(C)(C)[C@@H]5CC[C@]43C)[C@H]12` [Ursolic acid]: the “ABTS IC50” value in series [2] is more than 2000 µg/mL. Moreover, the “Protease inhibition IC50” value in series [3] was 24.5 ± 0.1 µg/mL. The “NO scavenging ability percentage” value in series [4] is 55.52 ± 0.43%; in series [4] (listed as ursolic acid), 55.52%. For the same compound, the “FRAP IC50” value in series [5] is 298.51 ± 1.76 µg/mL. The “DPPH IC50” value in series [6] was more than 2000 µg/mL. Moreover, the IC50 in series [1] is more than 200 µg/mL; in series [7], 184 ± 9.25 µg/mL (≈ 402 µM). Besides, in series [8], the “ORAC TE” value worked out at 0.31 TE.
